According to ChEMBL document CHEMBL3414450, “Synthetic phenylethanoid glycoside derivatives as potent neuroprotective agents” (Eur J Med Chem, 2015):
Active and inactive are the calls of the source. No cut-off for these calls is given here.

Columns and labels:
PC-12 [1] = assay: Neuroprotective activity in rat PC12 cells assessed as decrease in H2O2-induced cell death at 100 uM incubated for 6 hrs prior to H2O2 challenge measured after 1 hr by MTT assay; format: functional, cell-based
Outline: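 PC12 cells seeded at 1×10^5/well for 24 h. Pretreated 6 h with compound (100 μM; DMSO stock diluted in PBS), then challenged with 300 μM H2O2 for 1 h at 37 °C. MTT at 5 mg/mL for 4 h, DMSO solubilisation, A570. Survival is given as % of the PBS-treated control, mean ± SD, n = 3. Vitamin C was the positive control.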

PC-12 [2] = assay: Neuroprotective activity in rat PC12 cells assessed as decrease in 6-OHDA-induced cell death at 6.25 to 100 uM incubated for 6 hrs prior to 6-OHDA challenge measured after 24 hrs by MTT assay; format: functional, cell-based
Outline: (§1)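 PC12 cells seeded at 1×10^5/well for 24 h, pretreated 6 h with compound (6.25–100 μM; DMSO stock diluted in PBS), then exposed to 100 μM 6-OHDA for 24 h at 37 °C. Viability read by MTT (5 mg/mL, 4 h), DMSO, absorbance 570 nm. Expressed as % of the PBS-treated control, mean ± SD, n = 3.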

PC-12 [3] = assay: Neuroprotective activity in rat PC12 cells assessed as decrease in 6-OHDA-induced early and late apoptosis at 6.25 to 25 uM incubated for 6 hrs prior to 6-OHDA challenge measured after 24 hrs by annexin V/propidium iodide staining-based fluorescence microscopic analysis; format: functional, cell-based
Outline: (§2)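 PC12 cells on coverslips (1×10^5/well) pretreated 6 h with compound, then given 100 μM 6-OHDA for 24 h at 37 °C. After two PBS washes, stained with Annexin V-FITC/PI, each diluted 1:100 in binding buffer and mixed 1:1. Imaged by fluorescence microscopy (ex 488; em 515–545 and 575–635 nm). Apoptotic and necrotic cells counted in five fields, three separate groups. Edaravone was the positive control.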

PC-12 [4] = assay: Neuroprotective activity in rat PC12 cells assessed as decrease in 6-OHDA-induced intracellular ROS level incubated for 6 hrs prior to 6-OHDA challenge measured after 24 hrs by DCFH-DA dye-based spectrofluor analysis; format: functional, cell-based
Outline: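 PC12 cells (1×10^5/well) pretreated 6 h with compound at several concentrations one day after seeding, then given 100 μM 6-OHDA for 24 h at 37 °C. Loaded with DCFH-DA (1:1000 in DMEM) for 30 min at 37 °C, 5% CO2, then washed three times with PBS. DCF fluorescence read at 488/525 nm in five fields per well. Untreated cells are set to 100%, mean ± SD, n = 3. Edaravone was the positive control.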

[5] = Cytotoxicity against rat PC12 cells assessed as cell viability at 100 uM incubated for 6 hrs prior to PBS treatment measured after 1 hr by MTT assay; format: cell-based; details: pc-12, 1 h
PC-12 [6] = assay: Neuroprotective activity in rat PC12 cells assessed as decrease in 6-OHDA-induced cell death incubated for 6 hrs prior to 6-OHDA challenge measured after 24 hrs by MTT assay; format: functional, cell-based; outline: as §1
PC-12 [7] = assay: Neuroprotective activity in rat PC12 cells assessed as decrease in 6-OHDA-induced apoptosis at 200 uM incubated for 6 hrs prior to 6-OHDA challenge measured after 24 hrs by annexin V/propidium iodide staining-based fluorescence microscopic analysis; format: functional, cell-based; outline: as §2
PC-12 [8] = assay: Neuroprotective activity in rat PC12 cells assessed as decrease in 6-OHDA-induced early and late apoptosis at 1.56 to 6.25 uM incubated for 6 hrs prior to 6-OHDA challenge measured after 24 hrs by annexin V/propidium iodide staining-based fluorescence microscopic analysis; format: functional, cell-based; outline: as §2
PC-12 [9] = assay: Neuroprotective activity in rat PC12 cells assessed as decrease in 6-OHDA-induced early and late apoptosis at 6.25 to 50 uM incubated for 6 hrs prior to 6-OHDA challenge measured after 24 hrs by annexin V/propidium iodide staining-based fluorescence microscopic analysis; format: functional, cell-based; outline: as §2

COc1ccc(/C=C/C(=O)O[C@H]2[C@H](O)[C@@H](O)[C@H](OCCc3ccc(O)c(O)c3)O[C@@H]2CO)cc1OC
Activity (PC-12 [1]): inactive

O=C(/C=C/c1ccc(O)c(O)c1)O[C@H]1[C@H](O)[C@@H](O)[C@H](OCCc2ccc(O)c(O)c2)O[C@@H]1CO
Activity (PC-12 [1]): Active | Activity (PC-12 [2]): Active

O=C(/C=C/c1ccc(Cl)cc1)O[C@H]1[C@H](O)[C@@H](O)[C@H](OCCc2ccc(O)c(O)c2)O[C@@H]1CO
Activity (PC-12 [1]): Active | Activity (PC-12 [2]): Active

COC(=O)[C@]1(OC)C[C@H](O)[C@@H](NC(=O)/C=C/c2ccc(O)c(O)c2)[C@H]([C@H](O)[C@H](O)CO)O1
Activity (PC-12 [1]): Active | Activity (PC-12 [3]): Active | Activity (PC-12 [4]): Dose-dependent effect | Activity [5]: Non-toxic | Activity (PC-12 [6]): Dose-dependent effect

CC1=NN(c2ccccc2)C(=O)C1
Activity (PC-12 [7]): inactive

O=C(/C=C/c1ccc(O)c(O)c1)OCCc1ccc(O)c(O)c1
Activity (PC-12 [8]): Active | Activity (PC-12 [1]): Active | Activity (PC-12 [4]): Dose-dependent effect | Activity [5]: Non-toxic | Activity (PC-12 [6]): Dose-dependent effect

O=C(Cc1ccc(O)c(O)c1)O[C@H]1[C@H](O)[C@@H](O)[C@H](OCCc2ccc(O)c(O)c2)O[C@@H]1CO
Activity (PC-12 [1]): Active | Activity (PC-12 [4]): Dose-dependent effect | Activity (PC-12 [9]): Active | Activity [5]: Non-toxic | Activity (PC-12 [6]): Dose-dependent effect

OC[C@H]1O[C@@H](OCCc2ccc(O)c(O)c2)[C@H](O)[C@@H](O)[C@@H]1O
Activity (PC-12 [1]): Active | Activity (PC-12 [2]): Active

O=C(/C=C/c1ccc(F)c(F)c1)O[C@H]1[C@H](O)[C@@H](O)[C@H](OCCc2ccc(O)c(O)c2)O[C@@H]1CO
Activity (PC-12 [1]): Active | Activity (PC-12 [2]): Active
